This note sets out measurements from ChEMBL document CHEMBL3271956, “Oxindole-3-spiropyrrolidines and -piperidines. Synthesis and local anesthetic activity” (J Med Chem, 1976).

Data set [1] is described as follows: Toxicity in iv dosed mouse. The note with it: in vivo. The class given is organism-based.
In data set [2] the test system is Rattus norvegicus. As to the kind of experiment: Local anesthetic activity in rat assessed as frequency at 1% administered as base by sciatic nerve block method. The class given is functional, organism-based. The method, boiled down: (§1)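 Rat sciatic nerve block. Solutions are dosed with concentration expressed as base, and the pH of each solution is recorded. Groups are typically 10 rats. Onset is given in min. Frequency is the number of rats blocked out of those tested. Duration is in min, as mean ± SD.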

Data set [3] deals with Rattus norvegicus. The data set is described as follows: Local anesthetic activity in rat assessed as frequency at 2% administered as base by sciatic nerve block method. Type of data set: functional, organism-based. In short, it runs like this: as §1
The subject of data set [4] is Rattus norvegicus. The data set is described as follows: Local anesthetic activity in rat assessed as onset time at 1% administered as base by sciatic nerve block method. Type of data set: functional. The method, boiled down:
as §1

Data set [5] has as its system Rattus norvegicus. As to the kind of experiment: Local anesthetic activity in rat assessed as duration of action at 2% administered as base by sciatic nerve block method. The class given is functional. The method, boiled down:
as §1

The test system of data set [6] is Rattus norvegicus. As to the kind of experiment: Local anesthetic activity in rat assessed as onset time at 2% administered as base by sciatic nerve block method. Type of data set: functional. The method, boiled down:
as §1

The test system of data set [7] is Rattus norvegicus. The data set is described as follows: Local anesthetic activity in rat assessed as duration of action at 1% administered as base by sciatic nerve block method. The class given is functional. In short, it runs like this:
as §1

For data set [8], the system named is Rattus norvegicus. As to the kind of experiment: Toxicity in rat at 2% administered as base after 30 mins. The class given is organism-based. To be noted: in vivo, 0.5 h.
The test system of data set [9] is Rattus norvegicus. The data set is described as follows: Toxicity in rat at 2% administered as base after 25 mins. The class given is organism-based. To be noted: in vivo.
Data set [10] deals with Rattus norvegicus. As to the kind of experiment: Toxicity in rat at 2% administered as base after 40 mins. The class given is organism-based. To be noted: in vivo.

One may read the LD50 as the dose expected to kill half of the subjects tested.

Molecules are shown by their SMILES. Calls of active or inactive are those of the source. The rule behind the calls is not given here.

For the molecule `CCCN1CCCC2(C1)C(=O)Nc1ccccc12` (configuration not stated) [listing 1 of 2 here], in [1], the median lethal dose (LD50) is 41 mg/kg.
Regarding `CCN1CCC2(C1)C(=O)Nc1c(C)cccc12` (configuration not stated) [listing 1 of 2 here], the result in the data set with Rattus norvegicus [2] and in the data set on Rattus norvegicus [3] was Active.
As to `CN1CCC2(C1)C(=O)Nc1ccccc12` (configuration not stated), the Time with Rattus norvegicus [4] is 11 min; with Rattus norvegicus [5], 83 min; with Rattus norvegicus [6], 6 min; in the data set with Rattus norvegicus [7], 56 min. The result with Rattus norvegicus [2] and in the data set with Rattus norvegicus [3] was Active.
For `CCN1CCC2(C1)C(=O)Nc1c(C)cccc12.Cl` (configuration not stated), the Activity entry in the data set with Rattus norvegicus [8] is on record as “Toxic”. Also, the Time with Rattus norvegicus [4] was 3 min; in the data set with Rattus norvegicus [6] it was 2 min; in the data set on Rattus norvegicus [7] it was 93 min.
Regarding `CCN1CCCC12C(=O)Nc1ccccc12` (configuration not stated), the Time with Rattus norvegicus [4] stood at 6 min; in the data set with Rattus norvegicus [5], 107 min; with Rattus norvegicus [6], 5 min; with Rattus norvegicus [7], 83 min. Moreover, the outcome in the data set on Rattus norvegicus [2] and in the data set on Rattus norvegicus [3] was Active. This molecule came in with an LD50 in data set [1] of 119 mg/kg.
For `CCCN1CCC2(C1)C(=O)Nc1ccccc12` (configuration not stated) [listing 1 of 2 here], the result in the data set with Rattus norvegicus [2] and in the data set on Rattus norvegicus [3] was Active.
Turning to `CCN(CC)CC(=O)Nc1c(C)cccc1C` [LIDOCAINE], the outcome in the data set with Rattus norvegicus [2] and in the data set with Rattus norvegicus [3] was Active. Moreover, the Time stood at 141 min with Rattus norvegicus [5] and 1 min in the data set on Rattus norvegicus [6].
Molecule `CCCN1CCC2(C1)C(=O)Nc1ccccc12` (configuration not stated) [listing 2 of 2 here] registered an LD50 in data set [1] of 25 mg/kg.
Regarding `CCCN1CCCC2(C1)C(=O)Nc1ccccc12` (configuration not stated) [listing 2 of 2 here], the outcome with Rattus norvegicus [2] and with Rattus norvegicus [3] was Active.
Turning to `CCN1CCC2(C1)C(=O)Nc1ccccc12` (configuration not stated), the Time in the data set on Rattus norvegicus [4] is reported as 4 min; in the data set on Rattus norvegicus [5] it was 85 min; in the data set with Rattus norvegicus [6], 3 min; in the data set on Rattus norvegicus [7], 67 min. In addition, the outcome with Rattus norvegicus [2] and in the data set on Rattus norvegicus [3] was Active. The molecule also gave an LD50 in [1] of 38 mg/kg.
Take `CCCN1CCC2(C1)C(=O)Nc1ccccc12.Cl` (configuration not stated): the Time in the data set on Rattus norvegicus [4] turned out to be 3 min; in the data set on Rattus norvegicus [5], 78 min; in the data set on Rattus norvegicus [6] it was 2 min; in the data set with Rattus norvegicus [7], 66 min.
For the molecule `CCN1CCC2(C1)C(=O)Nc1c(C)cccc12` (configuration not stated) [listing 2 of 2 here], in [1], the LD50 came to 23 mg/kg.
For the molecule `CCN1CCC2(CC1)C(=O)Nc1ccccc12`, the Time is 6 min with Rattus norvegicus [4], 120 min with Rattus norvegicus [5], 5 min in the data set on Rattus norvegicus [6] and 86 min with Rattus norvegicus [7]. In addition, the outcome with Rattus norvegicus [2] and with Rattus norvegicus [3] was Active. This molecule also displayed an LD50 in [1] of 53 mg/kg.
Regarding `CCCN1CCCC2(C1)C(=O)Nc1ccccc12.O=S(=O)(O)O` (configuration not stated), the Time was 6 min in the data set on Rattus norvegicus [4], 95 min in the data set with Rattus norvegicus [5], 4 min in the data set on Rattus norvegicus [6] and 75 min with Rattus norvegicus [7].
Turning to `CN1CCCCC12C(=O)Nc1ccccc12` (configuration not stated), the Time with Rattus norvegicus [4] is 5 min; in the data set on Rattus norvegicus [5], 97 min; in the data set on Rattus norvegicus [6] it was 3 min; in the data set on Rattus norvegicus [7], 81 min. The outcome in the data set on Rattus norvegicus [2] and in the data set on Rattus norvegicus [3] was Active. The LD50 in data set [1] amounted to 97 mg/kg.
For the molecule `CCN1CCC2(CC1)C(=O)Nc1c(C)cccc12`, the Time in the data set with Rattus norvegicus [4] was found to be 3 min; in the data set with Rattus norvegicus [6], 3 min; with Rattus norvegicus [7], 108 min. The result in the data set with Rattus norvegicus [2] and in the data set on Rattus norvegicus [3] was Active. In [1], this molecule had an LD50 of 21 mg/kg. Further, the Activity result with Rattus norvegicus [9] and in the data set on Rattus norvegicus [10] was “Toxic” throughout.
